The record followed here is ChEMBL document CHEMBL3112548, “Synthesis and biological evaluation of novel tetrahydro-β-carboline derivatives as antitumor growth and metastasis agents through inhibiting the transforming growth factor-β signaling pathway” (J Med Chem, 2014).

Activity calls are given as the source filed them. The calls are words filed in the database; no cut-off is given here.

Data set [1] is described as follows: Antiproliferative activity against human PC9 cells at 10 uM after 48 hrs by SRB assay. Particulars: PC-9, 48 h. Format: functional. The method in brief:
(§1)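 SRB assay: 1 × 10^4 cells per well in 96-well plates exposed to compound 48 h; fixed with 10% TCA, stained 30 min at room temperature, washed with 1% acetic acid, dye dissolved in 10 mM Tris base, OD 510 nm. Percent inhibition = decrease in absorbance relative to DMSO control wells.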

Data set [2] has as its target TGF-beta receptor type-1 (Homo sapiens) (UniProt P36897). The experiment in a line: Inhibition of TGFbetaR1-mediated smad phosphorylation in human HaCaT cells at 1 uM measured within 24 hrs by dual-luciferase reporter gene assay. (A reporter such as luciferase makes a cellular process visible.)
For data set [3], the system named is A549. Kind of data set: Antitumor activity against human A549 cells xenografted in nude mouse assessed as suppression of tumor volume at 20 mg/kg, ip qd for 60 days measured up to 60 days. In kind it is functional, organism-based. On the set-up: dose 20 mg/kg. In outline: (§2)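 Nude mice (5 weeks old, acclimated 1 week) given 5 × 10^5 A549 cells in PBS subcutaneously; at ~10 mm tumor diameter, 15 mice size-matched into three groups (n = 5): DMSO vehicle, 5.0 mg/kg or 20 mg/kg ip in 50 μL DMSO daily for 60 days. Body weight and tumor dimensions measured daily; volume = 0.52 × AB².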
In general terms: In xenograft studies the graft and the host belong to different species.

The subject of data set [4] is Mus musculus. Kind of data set: Toxicity in nude mouse xenografted with human A549 cells assessed as body weight change at 20 mg/kg, ip qd for 60 days measured up to 60 days. Format: organism-based. On the set-up: dose 20 mg/kg, route intraperitoneal. The settings on record: in vivo, 1440 h. The method in brief:
as §2

Data set [5] in a line: Antiproliferative activity against human PC9 cells after 48 hrs by SRB assay. In kind it is functional, cell-based. The settings on record: PC-9, 48 h. In outline: as §1
Data set [6] is described as follows: Antiproliferative activity against human H1299 cells after 48 hrs by SRB assay. In kind it is functional, cell-based. The settings on record: NCI-H1299, 48 h. The method in brief: as §1
For orientation: In SRB staining, fixed cells bind dye roughly in proportion to their protein.

Data set [7] concerns A549. Kind of data set: Antiproliferative activity against human A549 cells after 48 hrs by SRB assay. The settings on record: A549, 48 h. Format: functional, cell-based. In outline:
as §1

The nature of data set [8]: Antimigratory activity against human H1299 cells assessed as inhibition of cell migration after 12 to 24 hrs by transwell migration assay. Format: functional, cell-based. Particulars: NCI-H1299. In outline:
(§3)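 Transwell chambers, 8 μm pore filters; 5 × 10^5 cells in DMEM in top chamber with compound, 10% FBS medium below, 37 °C, 5% CO2; after 12−24 h non-migrated cells swabbed off, migrated cells fixed, stained with 0.2% crystal violet in PBS and counted in five random 10× fields per membrane. Means ± SD.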

Data set [9] in a line: Antimigratory activity against human H1299 cells assessed as decrease in cell migration after 12 hrs by wound healing assay. The settings on record: NCI-H1299, 12 h.
In data set [10] the test system is A549. Kind of data set: Antitumor activity against human A549 cells xenografted in nude mouse assessed as suppression of tumor volume at 5 mg/kg, ip qd for 60 days measured up to 60 days. Format: functional, organism-based. On the set-up: dose 5 mg/kg. The method in brief:
as §2

Data set [11] relates to NCI-H1299. Kind of data set: Antiproliferative activity against human H1299 cells assessed as cell viability at 1 uM after 12 hrs by SRB assay. In kind it is functional, cell-based.
Data set [12] relates to Mus musculus. The experiment in a line: Toxicity in nude mouse xenografted with human A549 cells assessed as body weight change at 5 mg/kg, ip qd for 60 days measured up to 60 days. Format: organism-based. Particulars: in vivo, 1440 h. Also on record: dose 5 mg/kg, route intraperitoneal. The method in brief:
as §2

Data set [13] deals with A549. Kind of data set: Antiproliferative activity against human A549 cells assessed as cell viability at 1 uM after 12 hrs by SRB assay. Format: functional, cell-based.
In a further data set the test system is 4T1. The experiment in a line: Antitumor activity against mouse 4T1 cells expressing luciferase allograted in ip dosed Balb/c mouse assessed as suppression of tumor volume compound administered for 20 days measured after 20 days. Format: functional, organism-based. In outline: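 Female Balb/c mice (6 weeks old) given 5 × 10^4 4T1-luciferase cells into mammary fat pad; after 7 days (~5 mm tumors) 24 mice randomized into DMSO vehicle, 1.0 or 5.0 mg/kg/day ip groups; after 20 days tumor burden quantified as bioluminescence by in vivo imaging. Body weight measured daily. Mean ± SD.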

In data set [14] the test system is NCI-H1299. The experiment in a line: Antimigratory activity against human H1299 cells assessed as reduction of cell velocity at 1 uM after 24 hrs by time-lapse video microscopy. In kind it is functional, cell-based. The method in brief:
(§4)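 H1299 cells (5 × 10^4) in 30 mm dishes pretreated with or without compound for 24 h, then tracked by time-lapse microscopy, one frame per 10 min over 10 h; eight random cells per condition; migration distance and speed taken from track plots. Means ± SD, Student's t test.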

Data set [15] concerns A549. The experiment in a line: Antimigratory activity against human A549 cells assessed as decrease in cell migration after 12 hrs by wound healing assay. Particulars: A549, 12 h.
Data set [16] concerns NCI-H1299. Kind of data set: Antimigratory activity against human H1299 cells assessed as reduction in distance at 1 uM after 24 hrs by time-lapse video microscopy. Format: functional, cell-based. In outline:
as §4

Data set [17] relates to A549. Kind of data set: Antimigratory activity against human A549 cells assessed as inhibition of cell migration after 12 to 24 hrs by transwell migration assay. In kind it is functional, cell-based. The method in brief: as §3

TGF-beta receptor type-1 (Homo sapiens), sequence (P36897 whole entry, looked up): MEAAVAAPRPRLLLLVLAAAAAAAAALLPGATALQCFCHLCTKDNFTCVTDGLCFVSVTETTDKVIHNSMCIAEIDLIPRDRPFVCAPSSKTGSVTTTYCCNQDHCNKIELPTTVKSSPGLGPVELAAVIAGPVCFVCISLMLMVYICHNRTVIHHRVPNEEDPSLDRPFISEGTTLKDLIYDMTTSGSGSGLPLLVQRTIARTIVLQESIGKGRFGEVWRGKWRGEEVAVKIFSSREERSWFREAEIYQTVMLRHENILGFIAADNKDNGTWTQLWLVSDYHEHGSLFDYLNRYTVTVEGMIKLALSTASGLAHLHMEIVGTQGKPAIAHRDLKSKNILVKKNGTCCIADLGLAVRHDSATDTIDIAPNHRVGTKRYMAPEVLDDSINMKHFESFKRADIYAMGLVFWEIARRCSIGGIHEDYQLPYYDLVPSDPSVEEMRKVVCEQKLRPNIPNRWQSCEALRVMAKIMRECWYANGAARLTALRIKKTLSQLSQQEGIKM

A word on the inhibition: it is the drop in the measured response relative to a control, in per cent. A high value points to a strong effect. For the molecule `NC(C(=O)N1CCc2c([nH]c3ccccc23)C1)c1ccccc1` (stereo unspecified), 10 µM produced 11% inhibition in [1]. In data set [2], the inhibition is 10.9%.

`COc1cc2ncnc(Nc3ccc(F)c(Cl)c3)c2cc1OCCCN1CCOCC1` [GEFITINIB]: the result in the data set on A549 [3] was Active. Also, in the data set on Mus musculus [4], the Activity entry is “Toxic”.

The molecule `O=C(Cc1cccc(O)c1)N1CCc2c([nH]c3ccccc23)C1` had an inhibition at 10 µM in data set [1] of 11%. This molecule returned an inhibition in data set [2] of 29.1%.

As a reminder, the IC50 is the midpoint of a concentration-inhibition curve. With `O=C(Cc1ccccc1)N1CCc2c([nH]c3ccc(F)cc23)C1`, in [1], the inhibition at 10 µM amounted to 78%. The 50% inhibitory concentration (IC50) in [5] turned out to be 7.09 µM; in data set [6], 6.19 µM; with A549 [7] it was 4.85 µM.

As to `O=C(C(O)c1ccccc1)N1CCc2c([nH]c3ccccc23)C1` (stereo unspecified), the inhibition at 10 µM in data set [1] is 28%. For the same molecule, the inhibition in data set [2] is 12.9%.

Consider `O=C(N1CCc2c([nH]c3ccccc23)C1)C(O)(c1ccccc1)c1ccccc1`, for which 10 µM produced 0% inhibition in [1]. In addition, the inhibition in data set [2] turned out to be 12.3%.

On to `O=C(Cc1ccccc1O)N1CCc2c([nH]c3ccccc23)C1`, for which at 10 µM the inhibition in data set [1] was 33%. For the same molecule, the inhibition in data set [2] came out at 19.7%.

On to `COC(=O)CC1c2[nH]c3ccccc3c2CCN1C(=O)Cc1ccccc1` (stereo unspecified), for which the inhibition in data set [2] was found to be 18.2%.

The molecule `O=C(Cc1ccc(CBr)cc1)N1CCc2c([nH]c3ccccc23)C1` returned an inhibition at 10 µM in [1] of 26%. Besides, the inhibition in [2] worked out at 50.1%.

For the molecule `NC(=O)c1ccc(-c2nc(-c3ccccn3)c(-c3ccc4c(c3)OCO4)[nH]2)cc1` [SB-431542], in data set [8], the IC50 was 0.5 µM.

In the case of `O=C(Cc1ccccc1)N1CCc2c([nH]c3ccccc23)C1`, the inhibition at 10 µM in data set [1] is 59%. In addition, the concentration for half-maximal inhibition (IC50) in [9] is 0.1 µM; in [5], 5.87 µM; in data set [8], below 0.5 µM; in data set [6], 8.07 µM; with A549 [7] it was 7.9 µM; with A549 [15] it was 0.1 µM. In the data set on A549 [17], the IC50 was below 0.5 µM. For the same molecule, the result in the data set on A549 [10], in the data set with NCI-H1299 [11], in the data set on A549 [13], with NCI-H1299 [14] and with NCI-H1299 [16] was Active. Further, the figures for the Activity result with Mus musculus [12] and in the data set with 4T1 were “Toxic” and “Dose-dependent effect”, respectively. In [2], this molecule displayed an inhibition of 72.4%.

With `CC(C)(C)OC(=O)NC(C(=O)N1CCc2c([nH]c3ccccc23)C1)c1ccccc1` (stereo unspecified), the inhibition at 10 µM in data set [1] amounted to 31%. Moreover, the inhibition in data set [2] was 58.8%.

In data set [1], `CC(C)(C)OC(=O)NC(Cc1ccccc1)C(=O)N1CCc2c([nH]c3ccccc23)C1` (stereo unspecified) returned an inhibition at 10 µM of 0%. Further, the inhibition in data set [2] amounted to 44.3%.

In data set [1], `O=C(c1ccccc1)N1CCc2c([nH]c3ccccc23)C1` yielded an inhibition at 10 µM of 7%. In data set [2], the inhibition came out at 9.5%.

As to `O=C(Cc1ccc(O)cc1)N1CCc2c([nH]c3ccccc23)C1`, 10 µM produced 39% inhibition in [1]. The inhibition in data set [2] was found to be 64.2%.

Regarding `O=C(Cc1ccc(F)cc1)N1CCc2c([nH]c3ccccc23)C1`, at 10 µM the inhibition in [1] was 21%. For the same molecule, in data set [2], the inhibition came to 11.8%.

In the case of `O=C(O)CC1c2[nH]c3ccccc3c2CCN1C(=O)Cc1ccccc1` (stereo unspecified), the inhibition at 10 µM in data set [1] came to 9%. This molecule returned an inhibition in data set [2] of 4.1%.

Take `O=C(Cc1ccc(O)c(O)c1)N1CCc2c([nH]c3ccccc23)C1`: testing at 10 µM in data set [1] gave an inhibition of 26%. Further, the inhibition in data set [2] came to 21%.

`O=C(CCc1ccccc1)N1CCc2c([nH]c3ccccc23)C1` returned an inhibition at 10 µM in data set [1] of 48%. The molecule further had an inhibition in [2] of 31.1%.

As to `O=Cc1ccc(CC(=O)N2CCc3c([nH]c4ccccc34)C2)cc1`, at 10 µM the inhibition in [1] was 21%. In [2], this molecule had an inhibition of 11.8%.

Take `CC1c2[nH]c3ccc(O)cc3c2CCN1C(=O)Cc1ccccc1` (stereo unspecified): the inhibition at 10 µM in [1] amounted to 8%. The molecule also yielded an inhibition in [2] of 11.2%.

`Nc1ccc(CC(=O)N2CCc3c([nH]c4ccccc34)C2)cc1` showed an inhibition at 10 µM in data set [1] of 8%. Moreover, the inhibition in data set [2] was found to be 18.1%.

Turning to `O=C(c1ccccn1)N1CCc2c([nH]c3ccccc23)C1`, in data set [1], testing at 10 µM gave an inhibition of 4%. In data set [2], this molecule had an inhibition of 1.1%.

In data set [1], `CCC1c2[nH]c3ccccc3c2CCN1C(=O)Cc1ccccc1` (stereo unspecified) displayed an inhibition at 10 µM of 24%. The molecule further showed an inhibition in data set [2] of 52.1%.

`CCN(CC)c1ccc(CC(=O)N2CCc3c([nH]c4ccccc34)C2)cc1` had an inhibition at 10 µM in data set [1] of 18%. This molecule displayed an inhibition in data set [2] of 49%.

For `O=C(Cc1ccccc1)N1CCc2c([nH]c3ccccc23)C1c1ccccc1` (stereo unspecified), testing at 10 µM in data set [1] gave an inhibition of 10%. This molecule also yielded an inhibition in data set [2] of 10.3%.

The molecule `O=C(c1cccs1)N1CCc2c([nH]c3ccccc23)C1` yielded an inhibition at 10 µM in data set [1] of 9%. In data set [2], this molecule returned an inhibition of 2.2%.

In data set [1], `O=C(Cc1ccccc1)N1CCc2c([nH]c3ccc(Br)cc23)C1` displayed an inhibition at 10 µM of 47%.

Take `O=C(Cc1ccc(Cl)cc1)N1CCc2c([nH]c3ccccc23)C1`: at 10 µM the inhibition in data set [1] was 33%. In [2], this molecule yielded an inhibition of 7.9%.
